In ChEMBL document CHEMBL4334541, “Nicotinamide Phosphoribosyltransferase (NAMPT) Is a New Target of Antitumor Agent Chidamide” (ACS Med Chem Lett, 2020) one finds IC50 and inhibition data, which are given here for one molecule.

Activity calls are given as the source filed them. The rule behind the calls is not given here.

Experiment [1] addresses T1, Nicotinamide phosphoribosyltransferase (Homo sapiens, UniProt P43490). The experiment in a line: Inhibition of human NAMPT using NAM and PRPP as substrates incubated for 90 mins in presence of NMNAT by fluorometric method.
Target sequence in this assay (P43490 whole entry): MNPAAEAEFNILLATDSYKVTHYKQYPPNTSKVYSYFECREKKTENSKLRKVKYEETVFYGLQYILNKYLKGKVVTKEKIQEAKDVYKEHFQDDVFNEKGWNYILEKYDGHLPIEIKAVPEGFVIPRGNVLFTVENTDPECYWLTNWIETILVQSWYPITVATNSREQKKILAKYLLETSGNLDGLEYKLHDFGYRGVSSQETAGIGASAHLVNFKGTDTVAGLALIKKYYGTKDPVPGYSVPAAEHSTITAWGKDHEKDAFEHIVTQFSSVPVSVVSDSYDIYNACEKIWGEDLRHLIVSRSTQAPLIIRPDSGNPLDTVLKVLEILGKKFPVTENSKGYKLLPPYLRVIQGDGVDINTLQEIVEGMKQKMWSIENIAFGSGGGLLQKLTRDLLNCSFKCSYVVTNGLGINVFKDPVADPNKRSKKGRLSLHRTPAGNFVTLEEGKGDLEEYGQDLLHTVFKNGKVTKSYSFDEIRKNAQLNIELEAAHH
Experiment [2] concerns HCT-116. The experiment in a line: Antiproliferative activity against human HCT116 cells assessed as reduction in cell viability after 72 hrs by CCK8 assay. Format: functional, cell-based. To be noted: HCT-116, 72 h. A general note: Tetrazolium assays rely on reduction of a dye to a coloured formazan, in cell work by metabolically active cells.
Experiment [3] deals with K562. In words: Antiproliferative activity against human K562 cells assessed as reduction in cell viability after 72 hrs by CCK8 assay. To be noted: K562, 72 h. Type of experiment: functional, cell-based.
Experiment [4] deals with HL-60. The experiment in a line: Antiproliferative activity against human HL60 cells assessed as reduction in cell viability after 72 hrs by CCK8 assay. Type of experiment: functional, cell-based. To be noted: HL-60, 72 h.
The test system of experiment [5] is HEL. The experiment in a line: Antiproliferative activity against human HEL cells assessed as reduction in cell viability after 72 hrs by CCK8 assay. Type of experiment: functional, cell-based.
Experiment [6] deals with HCT-116. In words: Antiproliferative activity against human HCT116 cells NAMPT deficient assessed as reduction in cell viability after 72 hrs by CCK8 assay. Type of experiment: functional, cell-based. To be noted: HCT-116, 72 h. The method in brief:
(§1)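 NAMPT-deficient cells were generated by siRNA knockdown of NAMPT before cytotoxicity testing.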

Experiment [7] concerns K562. The experiment in a line: Antiproliferative activity against human K562 cells NAMPT deficient assessed as reduction in cell viability after 72 hrs by CCK8 assay. Format: functional, cell-based. To be noted: K562, 72 h. In a few lines: as §1
Experiment [8] deals with HL-60. In words: Antiproliferative activity against human HL60 cells NAMPT deficient assessed as reduction in cell viability after 72 hrs by CCK8 assay. Type of experiment: functional, cell-based. To be noted: HL-60, 72 h. The method in brief: as §1
Experiment [9] has as its system HEL. In words: Antiproliferative activity against human HEL cells NAMPT deficient assessed as reduction in cell viability after 72 hrs by CCK8 assay. Format: functional, cell-based. In a few lines: as §1
The target in experiment [10] is T1, Nicotinamide phosphoribosyltransferase. In words: Inhibition of NAMPT in human HCT116 cells assessed as decrease in cellular NAD+ level after 24 hrs by MTT assay. Type of experiment: cell-based. The method in brief: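 Relative cellular NAD+ level in HCT116 cells after 24 h exposure to a range of compound concentrations, compared qualitatively with an untreated control.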
Target sequence in this assay (P43490 whole entry, looked up): as the sequence (P43490 whole entry) above

Experiment [11] has the same target. In words: Inhibition of NAMPT in human HCT116 cells assessed as decrease in cellular NAD+ level after 24 hrs in presence of NA by MTT assay. Format: cell-based. In a few lines: (§2)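 Rescue test in HCT116, K562, HL60 and HEL cells, with NA supplemented at 4 μM alongside compound treatment.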
Target sequence in this assay (P43490 whole entry, looked up): as the sequence (P43490 whole entry) above
For experiment [12] the target is unchanged. In words: Inhibition of NAMPT in human HCT116 cells assessed as decrease in cellular NAD+ level after 24 hrs in presence of NMN by MTT assay. Type of experiment: cell-based. The method in brief:
(§3)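 Rescue test in HCT116, K562, HL60 and HEL cells, with NMN supplemented at 10 μM alongside compound treatment.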
Target sequence in this assay (P43490 whole entry, looked up): as the sequence (P43490 whole entry) above

Experiment [13] has the same target. In words: Inhibition of NAMPT in human K562 cells assessed as decrease in cellular NAD+ level after 24 hrs in presence of NA by MTT assay. Type of experiment: cell-based. The method in brief:
as §2
Target sequence in this assay (P43490 whole entry, looked up): as the sequence (P43490 whole entry) above

Experiment [14] shares this target. In words: Inhibition of NAMPT in human K562 cells assessed as decrease in cellular NAD+ level after 24 hrs in presence of NMN by MTT assay. Type of experiment: cell-based. In a few lines: as §3
Target sequence in this assay (P43490 whole entry, looked up): as the sequence (P43490 whole entry) above
Experiment [15] shares this target. The experiment in a line: Inhibition of NAMPT in human HL60 cells assessed as decrease in cellular NAD+ level after 24 hrs in presence of NA by MTT assay. Type of experiment: cell-based. The method in brief: as §2
Target sequence in this assay (P43490 whole entry, looked up): as the sequence (P43490 whole entry) above
The target is the same in experiment [16]. In words: Inhibition of NAMPT in human HL60 cells assessed as decrease in cellular NAD+ level after 24 hrs in presence of NMN by MTT assay. Format: cell-based. The method in brief: as §3
Experiment [17] has the same target. In words: Inhibition of NAMPT in human HEL cells assessed as decrease in cellular NAD+ level after 24 hrs in presence of NA by MTT assay. Format: cell-based. In a few lines: as §2
The target is the same in experiment [18]. In words: Inhibition of NAMPT in human HEL cells assessed as decrease in cellular NAD+ level after 24 hrs in presence of NMN by MTT assay. Type of experiment: cell-based. In a few lines: as §3

One may read the IC50 as the concentration needed to halve the response being measured. For the molecule `Nc1cc(F)ccc1NC(=O)c1ccc(CNC(=O)/C=C/c2cccnc2)cc1` [TUCIDINOSTAT], the IC50 is 2100 nM in experiment [1]; 340 nM with HCT-116 [2]; 320 nM in the experiment with K562 [3]; 2.2 nM with HL-60 [4]; 13 nM in the experiment on HEL [5]; greater than 20000 nM with HCT-116 [6]. The IC50 in the experiment with K562 [7] worked out at 2400 nM; with HL-60 [8], 3200 nM; with HEL [9], 1800 nM. Further, the inhibition result in experiment [10] is “Active”. In addition, the inhibition result in experiment [11], in experiment [12], in experiment [13], in experiment [14], in experiment [15] and in experiment [16] was “inactive” in each case. The inhibition result in [17] and in experiment [18] was “inactive” in each case.
